ChEMBL document CHEMBL1150419, “Structure-activity relationships of a peptide inhibitor of the human FcRn:human IgG interaction” (Bioorg Med Chem, 2008)

Key:
[1] = target: T1, IgG receptor FcRn large subunit p51 (Homo sapiens, UniProt P55899); experiment: Binding affinity to human FcRn at pH 6 by surface plasmon resonance assay
Outline: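 Soluble human FcRn coupled to the dextran surface of a CM5 chip; peptide dilutions flowed over the chip. The equilibrium response at each dilution was plotted against concentration and fitted to a steady-state affinity model to give Kd.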

[2] = target: T1, IgG receptor FcRn large subunit p51; experiment: Inhibition of human IgG binding to soluble human FcRn by ELISA
Outline: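 Biotinylated soluble human FcRn immobilized on neutravidin plates, incubated with hIgG (3 nM, constant) and peptide at varying concentrations for 2 h at 37 °C. After washing, bound hIgG detected with peroxidase-conjugated hIgG-specific Fab fragments.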

T1 sequence (P55899 whole entry): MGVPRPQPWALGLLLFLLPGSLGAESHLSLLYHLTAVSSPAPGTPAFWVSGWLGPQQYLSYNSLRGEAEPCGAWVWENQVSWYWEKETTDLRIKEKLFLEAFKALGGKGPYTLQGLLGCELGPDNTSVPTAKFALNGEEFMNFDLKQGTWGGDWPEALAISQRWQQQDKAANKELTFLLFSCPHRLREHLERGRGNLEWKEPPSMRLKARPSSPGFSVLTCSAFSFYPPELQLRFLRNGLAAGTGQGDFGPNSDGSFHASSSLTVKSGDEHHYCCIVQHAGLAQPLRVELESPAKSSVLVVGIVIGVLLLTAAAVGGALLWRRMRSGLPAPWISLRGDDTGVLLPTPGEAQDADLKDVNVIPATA

Row | Compound | Kd [1] [µM] | IC50 [2] [µM]
1 | CC(C)C[C@@H](C(=O)N[C@@H](Cc1ccc(O)cc1)C(=O)N1CCC[C@H]1C(=O)N[C@@H](CS)C(=O)O)N(C)C(=O)CN(C)C(=O)CNC(=O)[C@H](CCc1ccccc1)NC(=O)[C@H](Cc1cnc[nH]1)NC(=O)CNC(=O)[C@@H](NC(=O)[C@@H](NC(=O)[C@H](Cc1ccccc1)NC(=O)[C@H](CCCNC(=N)N)NC(=O)[C@@H](N)CCC(N)=O)C(C)(C)S)[C@@H](C)O | 230 | 16
2 | CC(C)C[C@H](NC(=O)CNC(=O)CNC(=O)[C@H](Cc1ccc(C(C)(C)C)cc1)NC(=O)[C@H](Cc1cnc[nH]1)NC(=O)CNC(=O)[C@@H](NC(=O)[C@@H](NC(=O)[C@H](Cc1ccccc1)NC(=O)[C@H](CCCNC(=N)N)NC(=O)[C@@H](N)CCC(N)=O)C(C)(C)S)[C@@H](C)O)C(=O)N[C@@H](Cc1ccc(O)cc1)C(=O)N1CCC[C@H]1C(=O)N[C@@H](CS)C(=O)O | 230 | > 125
3 | CC(C)C[C@H](NC(=O)CN1CCCC[C@@H](NC(=O)[C@H](Cc2ccccc2)NC(=O)[C@H](Cc2cnc[nH]2)NC(=O)CNC(=O)[C@@H](NC(=O)[C@H](NC(=O)[C@H](Cc2ccccc2)NC(=O)[C@@H](N)CCCNC(=N)N)C(C)(C)S)[C@@H](C)O)C1=O)C(=O)N[C@@H](Cc1ccc(O)cc1)C(=O)N1CCC[C@H]1C(=O)N[C@@H](CS)C(=O)O | 0.103 | 0.64
4 | CC(C)C[C@H](NC(=O)CN1CCC[C@H](NC(=O)[C@H](Cc2ccccc2)NC(=O)[C@H](Cc2cnc[nH]2)NC(=O)CNC(=O)[C@@H](NC(=O)[C@H](NC(=O)[C@H](Cc2ccccc2)NC(=O)[C@@H](N)CCCN=C(N)N)C(C)(C)S)[C@@H](C)O)C1=O)C(=O)N[C@@H](Cc1ccc(O)cc1)C(=O)N1CCC[C@H]1C(=O)N[C@@H](CS)C(=O)O | 0.67 | 7.2
5 | CC(C)C[C@H](NC(=O)CNC(=O)CNC(=O)[C@H](Cc1ccccc1)NC(=O)[C@H](Cc1cnc[nH]1)NC(=O)CNC(=O)[C@@H](NC(=O)[C@@H](NC(=O)[C@H](Cc1ccccc1)NC(=O)[C@H](CCCNC(=N)N)NC(=O)[C@@H](N)CCC(N)=O)C(C)(C)S)[C@@H](C)O)C(=O)N[C@@H](Cc1ccc(O)cc1[N+](=O)[O-])C(=O)N1CCC[C@H]1C(=O)N[C@@H](CS)C(=O)N[C@@H](CC(N)=O)C(=O)NCC(=O)N1CCC[C@H]1C(=O)O | 290 | > 125
6 | CC(C)C[C@H](NC(=O)CN1CCCC[C@@H](NC(=O)[C@H](Cc2ccccc2)NC(=O)[C@H](Cc2cnc[nH]2)NC(=O)CNC(=O)[C@@H](NC(=O)[C@@H](NC(=O)[C@H](Cc2ccccc2)NC(=O)[C@@H](N)CCCN=C(N)N)C(C)C)[C@@H](C)O)C1=O)C(=O)N[C@@H](Cc1ccc(O)cc1)C(=O)N1CCC[C@H]1C(=O)N[C@@H](C)C(=O)O | 2.3 | 23
7 | CC(C)C[C@@H](C(=O)N[C@@H](Cc1ccc(O)cc1)C(=O)N1CCC[C@H]1C(=O)N[C@@H](CS)C(=O)O)N(C)C(=O)CN1CCC[C@@H](NC(=O)[C@H](Cc2ccccc2)NC(=O)[C@H](Cc2cnc[nH]2)NC(=O)CNC(=O)[C@@H](NC(=O)[C@H](NC(=O)[C@H](Cc2ccccc2)NC(=O)[C@@H](N)CCCNC(=N)N)C(C)(C)S)[C@@H](C)O)C1=O | 0.043 | 0.53
8 | CC(C)C[C@H](NC(=O)CNC(=O)CNC(=O)[C@H](Cc1ccccc1)NC(=O)[C@H](Cc1cnc[nH]1)NC(=O)CNC(=O)[C@@H](NC(=O)[C@@H](NC(=O)[C@H](Cc1ccccc1)NC(=O)[C@H](CCCNC(=N)N)NC(=O)[C@@H](N)CCC(N)=O)C(C)(C)S)[C@@H](C)O)C(=O)N[C@@H](Cc1cccnc1)C(=O)N1CCC[C@H]1C(=O)N[C@@H](CS)C(=O)N[C@@H](CC(N)=O)C(=O)NCC(=O)N1CCC[C@H]1C(=O)O | 34 | 92
9 | CC(C)C[C@H](NC(=O)CNC(=O)CNC(=O)[C@H](Cc1ccccc1)NC(=O)[C@H](Cc1cnc[nH]1)NC(=O)CNC(=O)[C@@H](NC(=O)[C@H](CCC(=O)O)NC(=O)[C@H](Cc1ccccc1)NC(=O)[C@H](CCCN=C(N)N)NC(=O)[C@@H](N)CCC(N)=O)[C@@H](C)O)C(=O)N[C@@H](Cc1ccc(O)cc1)C(=O)N1CCC[C@H]1C(=O)N[C@@H](CCCN)C(=O)N[C@@H](CC(N)=O)C(=O)NCC(=O)N1CCC[C@H]1C(=O)O | 15 | 80
10 | CC(C)C[C@H](NC(=O)CNC(=O)CNC(=O)[C@H](Cc1ccccc1)NC(=O)[C@H](Cc1cnc[nH]1)NC(=O)CNC(=O)[C@@H](NC(=O)[C@H](CCC(=O)O)NC(=O)[C@H](Cc1ccccc1)NC(=O)[C@H](CCCNC(=N)N)NC(=O)[C@@H](N)CCC(N)=O)[C@@H](C)O)C(=O)N[C@@H](Cc1ccc(O)cc1)C(=O)N1CCC[C@H]1C(=O)N[C@@H](CCN)C(=O)N[C@@H](CC(N)=O)C(=O)NCC(=O)N1CCC[C@H]1C(=O)O | 22 | 86
11 | CC(C)C[C@H](NC(=O)CNC(=O)CNC(=O)[C@H](Cc1ccccc1)NC(=O)[C@H](Cc1cnc[nH]1)NC(=O)CNC(=O)[C@@H](NC(=O)[C@@H](NC(=O)[C@H](Cc1ccccc1)NC(=O)[C@H](CCCN=C(N)N)NC(=O)[C@@H](N)CCC(N)=O)C(C)(C)S)[C@@H](C)O)C(=O)N[C@@H](Cc1ccc(N)cc1)C(=O)N1CCC[C@H]1C(=O)N[C@@H](CS)C(=O)N[C@@H](CC(N)=O)C(=O)NCC(=O)N1CCC[C@H]1C(=O)O | 34 | 110
12 | CC(C)C[C@H](NC(=O)CNC(=O)CNC(=O)[C@@H](NC(=O)[C@H](Cc1cnc[nH]1)NC(=O)CNC(=O)[C@@H](NC(=O)[C@@H](NC(=O)[C@H](Cc1ccccc1)NC(=O)[C@H](CCCN=C(N)N)NC(=O)[C@@H](N)CCC(N)=O)C(C)(C)S)[C@@H](C)O)C(c1ccccc1)c1ccccc1)C(=O)N[C@@H](Cc1ccc(O)cc1)C(=O)N1CCC[C@H]1C(=O)N[C@@H](CS)C(=O)O | 230 | 32
13 | COc1ccc(C[C@H](NC(=O)[C@H](Cc2cnc[nH]2)NC(=O)CNC(=O)[C@@H](NC(=O)[C@@H](NC(=O)[C@H](Cc2ccccc2)NC(=O)[C@H](CCCN=C(N)N)NC(=O)[C@@H](N)CCC(N)=O)C(C)(C)S)[C@@H](C)O)C(=O)NCC(=O)NCC(=O)N[C@@H](CC(C)C)C(=O)N[C@@H](Cc2ccc(O)cc2)C(=O)N2CCC[C@H]2C(=O)N[C@@H](CS)C(=O)N[C@@H](CC(N)=O)C(=O)NCC(=O)N2CCC[C@H]2C(=O)O)cc1 | 18 | 100
14 | CC(C)C[C@H](NC(=O)CNC(=O)CNC(=O)[C@H](Cc1ccccc1)NC(=O)[C@H](Cc1cnc[nH]1)NC(=O)CNC(=O)[C@@H](NC(=O)[C@H](CCC(=O)O)NC(=O)[C@H](Cc1ccccc1)NC(=O)[C@H](CCCNC(=N)N)NC(=O)[C@@H](N)CCC(N)=O)[C@@H](C)O)C(=O)N[C@@H](Cc1ccc(O)cc1)C(=O)N1CCC[C@H]1C(=O)N[C@@H](CN)C(=O)N[C@@H](CC(N)=O)C(=O)NCC(=O)N1CCC[C@H]1C(=O)O | 9.6 | 71
15 | CC(C)C[C@H](NC(=O)CNC(=O)CNC(=O)[C@H](Cc1ccccc1)NC(=O)[C@H](Cc1cnc[nH]1)NC(=O)CNC(=O)[C@@H](NC(=O)[C@H](CCC(=O)O)NC(=O)[C@H](Cc1ccccc1)NC(=O)[C@H](CCCNC(=N)N)NC(=O)[C@@H](N)CCC(N)=O)[C@@H](C)O)C(=O)N[C@@H](Cc1ccc(O)cc1)C(=O)N1CCC[C@H]1C(=O)N[C@@H](CCCCN)C(=O)N[C@@H](CC(N)=O)C(=O)NCC(=O)N1CCC[C@H]1C(=O)O | 27 | 100
16 | CC(C)C[C@H](NC(=O)CNC(=O)CNC(=O)[C@H](Cc1ccccc1)NC(=O)[C@H](Cc1cnc[nH]1)NC(=O)CNC(=O)[C@@H](NC(=O)[C@H](CS)NC(=O)[C@H](Cc1ccccc1)NC(=O)[C@H](CCCNC(=N)N)NC(=O)[C@@H](N)CCC(N)=O)[C@@H](C)O)C(=O)N[C@@H](Cc1ccccc1)C(=O)N1CCC[C@H]1C(=O)N[C@@H](CS)C(=O)N[C@@H](CC(N)=O)C(=O)NCC(=O)N1CCC[C@H]1C(=O)O | 230 | > 125
17 | CC(C)C[C@H](NC(=O)CNC(=O)CNC(=O)[C@H](Cc1ccccc1)NC(=O)[C@H](Cc1cnc[nH]1)NC(=O)CNC(=O)[C@@H](NC(=O)[C@@H](NC(=O)[C@H](Cc1ccccc1)NC(=O)[C@H](CCCNC(=N)N)NC(=O)[C@@H](N)CCC(N)=O)C(C)(C)S)[C@@H](C)O)C(=O)N[C@@H](Cc1c(F)c(F)c(F)c(F)c1F)C(=O)N1CCC[C@H]1C(=O)N[C@@H](CS)C(=O)N[C@@H](CC(N)=O)C(=O)NCC(=O)N1CCC[C@H]1C(=O)O | 72 | > 125
18 | CC(C)C[C@H](NC(=O)CN1CCC[C@@H](NC(=O)[C@H](Cc2ccccc2)NC(=O)[C@H](Cc2cnc[nH]2)NC(=O)CNC(=O)[C@@H](NC(=O)[C@@H](NC(=O)[C@H](Cc2ccccc2)NC(=O)[C@@H](N)CCCNC(=N)N)C(C)(C)S)[C@@H](C)O)C1=O)C(=O)N[C@@H](Cc1ccc(O)cc1)C(=O)N1CCC[C@H]1C(=O)N[C@@H](CS)C(=O)O | 0.16 | 0.66
19 | CC(C)C[C@@H](C(=O)N[C@@H](Cc1ccc(O)cc1)C(=O)N1CCC[C@H]1C(=O)N[C@@H](CS)C(=O)O)N(C)C(=O)CN(C)C(=O)CNC(=O)[C@H](Cc1ccccc1)NC(=O)[C@H](C)NC(=O)CNC(=O)[C@@H](NC(=O)[C@@H](NC(=O)[C@H](Cc1ccccc1)NC(=O)[C@@H](N)CCCNC(=N)N)C(C)(C)S)[C@@H](C)O | 9.9 | > 100
20 | CC(C)C[C@@H](C(=O)N[C@@H](Cc1ccc(O)cc1)C(=O)N1CCC[C@H]1C(=O)N[C@@H](CS)C(=O)O)N(C)C(=O)CN1CCCC[C@@H](NC(=O)[C@H](Cc2ccccc2)NC(=O)[C@H](Cc2cnc[nH]2)NC(=O)CNC(=O)[C@@H](NC(=O)[C@H](NC(=O)[C@H](Cc2ccccc2)NC(=O)[C@@H](N)CCCNC(=N)N)C(C)(C)S)[C@@H](C)O)C1=O | 0.044 | 0.62
21 | CC(C)C[C@@H](C(=O)N[C@@H](Cc1ccc(O)cc1)C(=O)N1CCC[C@H]1C(=O)N[C@@H](CS)C(=O)O)N(C)C(=O)CN(C)C(=O)CNC(=O)[C@H](Cc1ccccc1)NC(=O)[C@H](Cc1cscn1)NC(=O)CNC(=O)[C@@H](NC(=O)[C@@H](NC(=O)[C@H](Cc1ccccc1)NC(=O)[C@@H](N)CCCN=C(N)N)C(C)(C)S)[C@@H](C)O | 0.84 | 1.6
